Data set [1] can be described thus: Cytotoxicity against african green monkey Vero C1008 cells after 72 hrs by MTT assay. The following applies: chlorocebus sabaeus. It is filed as cell-based. The essentials: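 Mammalian VERO C1008 cells were exposed to the compounds in microtitre plates, viability was read by MTT assay, and CC50 values were determined.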
For orientation: Tetrazolium dyes change colour on reduction, which living cells bring about.

The subject of data set [2] is Mycobacterium tuberculosis. The data set can be described thus: Antimycobacterial activity against Mycobacterium tuberculosis H37Rv after 7 days by resazurin based microdilution assay. Type of data set: functional. The following applies: 168 h. The essentials: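 M. tuberculosis H37Rv in resazurin microtitre assay (REMA) with two-fold serial dilutions of compound; isoniazid as reference drug. MIC taken as lowest concentration giving complete inhibition, read visually by colour change (blue stays blue without growth, turns pink with growth).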

Data on 15 compounds can be found in ChEMBL document CHEMBL1914372, “Synthesis and preliminary biological evaluation of novel N-(3-aryl-1,2,4-triazol-5-yl) cinnamamide derivatives as potential antimycobacterial agents: an operational Topliss Tree approach” (Bioorg Med Chem Lett, 2011).

In brackets after ≈: the same amount, converted by molar mass.

What is called CC50 is the concentration giving 50% cytotoxicity. As usually defined, the MIC is the least concentration at which growth counts as inhibited. Regarding `O=C(/C=C/c1ccc([N+](=O)[O-])s1)Nc1nnc(-c2ccccc2)[nH]1`, the CC50 at 72 h in data set [1] worked out at 1670 µM. In data set [2], this compound returned an MIC of 4.8 µM (≈ 1.64 µg/mL).
In the same order, the values of `Cc1ccc(/C=C/C(=O)Nc2nnc(-c3ccccc3)[nH]2)cc1` are 1760 µM and 82.2 µM (≈ 25 µg/mL).
`O=C(/C=C/c1ccc(OC(F)(F)F)cc1)Nc1nnc(-c2ccccc2)[nH]1` showed a CC50 at 72 h in data set [1] of 1560 µM. In addition, in data set [2], the lowest concentration to inhibit growth (MIC) was 8.6 µM (≈ 3.22 µg/mL).
In the same order, the values of `O=C(/C=C/c1ccc(O)cc1)Nc1nnc(-c2ccccc2)[nH]1` are 1850 µM and 40.8 µM (≈ 12.5 µg/mL).
As to `O=C(/C=C/c1ccc(Cl)cc1)Nc1nnc(-c2ccccc2)[nH]1`, the CC50 at 72 h in data set [1] worked out at 1620 µM. This compound also returned an MIC in data set [2] of 92.6 µM (≈ 30.1 µg/mL).
Consider `Nc1ccc(/C=C/C(=O)Nc2nnc(-c3ccccc3)[nH]2)cc1`, for which, in data set [1], the CC50 at 72 h is 1910 µM. In data set [2], this compound gave an MIC of 20.5 µM (≈ 6.26 µg/mL).
For `COc1ccc(/C=C/C(=O)Nc2nnc(-c3ccccc3)[nH]2)cc1OC`, in that order: 1210 µM and 4.6 µM (≈ 1.61 µg/mL).
Turning to `NNC(=O)c1ccncc1` [ISONIAZID], it took 1460 µM to reach half-maximal cytotoxicity in data set [1] (CC50 at 72 h). The MIC in data set [2] turned out to be 1.8 µM (≈ 0.247 µg/mL).
`O=C(/C=C/c1cccc(Cl)c1)Nc1nnc(-c2ccccc2)[nH]1` registered a CC50 at 72 h in data set [1] of 1470 µM. This compound showed an MIC in data set [2] of 38.6 µM (≈ 12.5 µg/mL).
The compound `O=C(/C=C/c1ccccc1)Nc1nnc(-c2ccccc2)[nH]1` displayed a CC50 at 72 h in data set [1] of 1570 µM. Moreover, in data set [2], it took 86.2 µM (≈ 25 µg/mL) to inhibit growth (MIC).
For `COc1ccc(/C=C/C(=O)Nc2nnc(-c3ccccc3)[nH]2)cc1`, in that order: 1280 µM and 39.1 µM (≈ 12.5 µg/mL).
For `O=C(/C=C/c1cccc([N+](=O)[O-])c1)Nc1nnc(-c2ccccc2)[nH]1`, in that order: 1990 µM and 9.7 µM (≈ 3.25 µg/mL).
In the same order, the values of `O=C(/C=C/c1ccc2c(c1)COC2)Nc1nnc(-c2ccccc2)[nH]1` are 1820 µM and 18.8 µM (≈ 6.25 µg/mL).
In data set [1], `C=C(C)COc1ccc(/C=C/C(=O)Nc2nnc(-c3ccccc3)[nH]2)cc1` had a cytotoxic concentration (CC50) at 72 h of 1420 µM. Also, in data set [2], the MIC was found to be 9 µM (≈ 3.24 µg/mL).
Take `O=C(/C=C/c1ccco1)Nc1nnc(-c2ccccc2)[nH]1`: it took 2180 µM to reach half-maximal cytotoxicity in data set [1] (CC50 at 72 h). In addition, the MIC in data set [2] was 11.6 µM (≈ 3.25 µg/mL).
